Laboratory results reported in PMC5558854 (Molecular cell, 2017).
Where no end group is shown, it is not given here. [ ]: non-standard residue; d: D form. The star is where a group is joined. FITC = O=C1OC2(c3ccc(O)cc3Oc3cc(O)ccc32)c2ccc(NC(=S)*)cc21; pY = N[C@@H](Cc1ccc(OP(=O)(O)O)cc1)C(=O)O

Tests used:
[1] = test system: Csk^AS; assay: Reconstituted cellular system for Lck activation; type: cell-based; conditions: HEK 293 cells with CD45, Csk^AS, 3-IB-PP1 5 μM, 1 min, 37 °C, immunoblot
[2] = test system: Csk^AS; conditions: analog-sensitive allele of Csk; ref Schoenborn et al., 2011; cited from earlier work
[3] = test system: J.Lck cells; assay: Intracellular calcium measurement by flow cytometry; type: cell-based, human; conditions: J.Lck cells expressing Lck Y192E/A variants; Indo-1 AM, 37 °C, flow cytometry (Figure S2)
[4] = test system: tyrosine phosphatases; assay: Total protein phosphotyrosine immunoblot after pervanadate treatment; type: cell-based, human; conditions: J.Lck cells, Lck Y192E/A variants; pervanadate 100 μM; immunoblot (Figure S2B)
Procedure, shortened: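 Jurkat-derived cells grown in RPMI with 10% FBS and 2 mM glutamine at 37 °C, 5% CO2. Lck-reconstituted lines checked by immunoblot and sequencing. Cells rinsed in RPMI, resuspended at 5 × 10^6 cells/mL and rested 15 min at 37 °C, then left unstimulated or given pervanadate (100 μM). Lysis in 1% NP-40 (final) with […], NaF, EDTA, PMSF, protease inhibitors and PP2 (25 μM). Immunoblot read-out.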

[5] = target: GST Lck SH2 Y192E (human Lck SH2 domain, residues 123-227) (human, UniProt P06239 123-227, Y192E); assay: fluorescence polarisation
GST Lck SH2 Y192E (human Lck SH2 domain, residues 123-227), sequence (P06239 123-227 Y192E): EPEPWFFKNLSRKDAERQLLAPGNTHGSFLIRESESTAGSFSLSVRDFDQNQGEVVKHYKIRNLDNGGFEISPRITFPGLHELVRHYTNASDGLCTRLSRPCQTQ

[6] = target: GST Lck SH2 protein (human Lck SH2 domain, residues 123-227, WT) (human, UniProt P06239 123-227); assay: fluorescence polarisation
GST Lck SH2 protein (human Lck SH2 domain, residues 123-227, WT), sequence (P06239 123-227): as the sequence (P06239 123-227 Y192E) above, with E70Y counted along it

## CC(C)(C)n1nc(Cc2cccc(I)c2)c2c(N)ncnc21 [3-IB-PP1]
[1]; N=3, Lck Y192E/A variants
  CD8/ζ-chain phosphorylation upon Csk^AS inhibition: only a minimal increase
[1]; CD8/ζ, N=3, Lck Y192F
  C-terminal tail (Y505) phosphorylation upon Csk^AS inhibition: the Y192F mutant is dephosphorylated by CD45
[2]
  inhibition of Csk^AS: inhibited

## C[C@H](CCC(=O)O)C[C@H](C)C[C@H](C)C(=O)/C=C(\O)[C@H](C)C[C@H](C)C/C=C/[C@@H](C)[C@@H](O)[C@@H](C)[C@@H](O)C[C@@H]1CC[C@@](C)([C@H]2CC[C@@](C)([C@@H](C)O)O2)O1 [ionomycin]
[3]
  calcium response to ionomycin: responded robustly

## pervanadate
[4]
  Lck autophosphorylation upon pervanadate treatment: robust autophosphorylation

## {FITC}-TEGQ[pY]QPQP [FITC-TEGQ[pY]QPQP, phosphopeptide of the Lck C-terminal tail]
[5]
  binding result: binds
[6]
  binding result: binds
